Activity and inhibition data for two molecules are collected here from ChEMBL document CHEMBL4251677, “Pentaminomycins A and B, Hydroxyarginine-Containing Cyclic Pentapeptides from Streptomyces sp. RK88-1441” (J Nat Prod, 2018).

One data set has as its system 4T1. The data set is described as follows: Cytotoxicity against mouse 4T1 cells at 30 uM after 24 hrs by EZ-cytox dye based assay. The format is cell-based. Conditions: 4t1, 24 h. The procedure, abridged:
(§1)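 Cells were seeded at 5.0 × 10^4 per well and grown 24 h, then exposed to compound for 24 h and washed with PBS. They were incubated 2 h in DMEM with EZ-Cytox reagent, and viability was read as water-soluble formazan optical density at 450 nm.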

Data set [1] relates to B16-F10. The data set is described as follows: Cytotoxicity against mouse B16F10 cells at 30 uM after 24 hrs by EZ-cytox dye based assay. It is filed as cell-based. Conditions: b16-f10, 24 h. The procedure, abridged: as §1
In a further data set the test system is B16-F0. The data set can be described thus: Cytotoxicity against mouse B16F0 cells at 30 uM after 24 hrs by EZ-cytox dye based assay. It is filed as cell-based. Conditions: b16-f0, 24 h. The procedure, abridged: as §1
A further data set concerns HeLa. The data set is described as follows: Cytotoxicity against human HeLa cells at 30 uM after 24 hrs by EZ-cytox dye based assay. It is filed as cell-based. In a few lines:
as §1

Data set [2] deals with B16-F10. The data set can be described thus: Antimelanogenic activity in mouse B16F10 cells assessed as inhibition of alpha-MSH-stimulated melanin synthesis up to 10 uM measured after 24 hrs. It is filed as functional, cell-based. In a few lines: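 B16F10 cells (3.5 × 10^4 per well) were grown 24 h in phenol red-free complete DMEM at 37 °C, 5% CO2. They were then given α-MSH (200 nM) with compound at 0–10 μM for 24 h. Cells were PBS-washed, trypsin-EDTA detached and centrifuged. Melanin was read as absorbance at 405 nm; mean ± SD, n = 3.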

Data set [3] concerns B16-F10. The data set is described as follows: Antimelanogenic activity in mouse B16F10 cells assessed as inhibition of alpha-MSH-stimulated melanin synthesis by measuring reduction in TRP2 expression up to 10 uM measured after 24 hrs by Western blot analysis. The format is functional, cell-based. The procedure, abridged:
(§2)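 B16F10 cells at 1.0 × 10^5 cells/mL were preincubated 24 h, then exposed to α-MSH (100 nM) plus 5, 7.5 or 10 μM compound for 24 h. Cells were lysed in M-per buffer. Whole-cell protein was run on SDS-PAGE and blotted to nitrocellulose, probed with anti-TRP-1 or anti-TRP-2 antibodies, and detected by chemiluminescence on film.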
A general note: In western blotting, separated proteins are transferred to a membrane and probed.

In data set [4] the test system is B16-F10. The data set can be described thus: Antimelanogenic activity in mouse B16F10 cells assessed as inhibition of alpha-MSH-stimulated melanin synthesis by measuring reduction in TRP1 expression up to 10 uM measured after 24 hrs by Western blot analysis. The format is functional, cell-based. In a few lines: as §2

Activity calls are given as the source filed them. The rule behind the calls is not given here. Starred links: 1 amine or outer side, 2 acyl side, 3 side chain; linkers in the order of their positions; H or OH if unused. Non-standard residues stand in square brackets, D forms with d. Residues, ends and D or L forms follow the SMILES beside them. X1 = N=C(N)N(O)CCC[C@H](N[*:1])C(=O)[*:2]

For the molecule `CC(C)C[C@@H]1NC(=O)[C@@H](CC(C)C)NC(=O)[C@H](CCCN(O)C(=N)N)NC(=O)[C@H](Cc2c[nH]c3ccccc23)NC(=O)[C@@H](C(C)C)NC1=O` (cyclo(L[dV]W[X1][dL])), the Activity entry in the data set on 4T1, in the data set with B16-F10 [1], with B16-F0 and with HeLa was “Non-Toxic” each time.
As to `CC(C)C[C@H]1NC(=O)[C@H](CCCN(O)C(=N)N)NC(=O)[C@H](Cc2c[nH]c3ccccc23)NC(=O)[C@@H](C(C)C)NC(=O)[C@H](C(C)C)NC1=O`, the Activity result in the data set on 4T1, in the data set with B16-F10 [1], with B16-F0 and with HeLa was “Non-Toxic” throughout. For the same molecule, the inhibition result in the data set with B16-F10 [2], in the data set on B16-F10 [3] and with B16-F10 [4] was “Active” in each case.
